The source of these data is publication PMC11168086 (RSC Advances, 2024).

≈ marks a conversion by molar mass, not a printed value.

Data set [1] in a line: Kinetic aqueous solubility. The format is physicochemical. To be noted: PBS buffer, pH 7.4, aqueous buffer, kinetic from dmso stock. An outline of the steps:
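10 mM DMSO stocks were diluted into PBS pH 7.4 to a 500 μM target and shaken 2 h at room temperature. Samples were vacuum-filtered, diluted with acetonitrile to prevent precipitation, and scanned by UV-vis over 250–500 nm. Concentration was derived from a 3-point calibration at each compound's λmax.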

Data set [2] is described as follows: Intestinal-specific PAMPA. The format is in vitro ADME. As to conditions: pH 6.5. The procedure, abridged:
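Donor solutions at nominal 500 μM came from 10 mM DMSO stocks diluted in phosphate donor buffer, pH 6.5. The acceptor buffer held 5% DMSO. The membrane was phosphatidylcholine plus cholesterol in chloroform/dodecane/hexane (5:25:70 v/v). Plates were incubated 4 h at 37 °C, covered. Acceptor UV-vis absorbance was read over 250–500 nm. Pa was calculated by the Wohnsland–Faller equation from acceptor versus equilibrium absorbance at λmax.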

Data set [3] relates to A2780 (ovarian cancer) cells. Kind of data set: MTT antiproliferative assay, A2780. The class given is cell-based, human. As to conditions: for Lipophilic efficiency (LipE = pIC50 – logP): A2780; for IC50: Homo sapiens, A2780, 72 h. The procedure, abridged: (§1)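 Cells from ECACC were grown in MEM with 10% FBS, non-essential amino acids and penicillin-streptomycin, at 37 °C and 5% CO2. Cells were seeded at 5000 per well, left overnight, then exposed to test compound 72 h. MTT was added for 4 h, and formazan was dissolved in DMSO (60 min, 37 °C) and read at 545 nm. Compounds giving >50% inhibition at 10 μM were rerun over 0.1–30 μM for IC50. Two independent experiments used five wells each, with cisplatin as positive control.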

Data set [4] has as its system MDA-MB-231 (breast cancer) cells. Kind of data set: MTT antiproliferative assay, MDA-MB-231. The class given is cell-based, human. As to conditions: for IC50: Homo sapiens, MDA-MB-231, 72 h, MDA-MB-231, MTT, 72 h; for Lipophilic efficiency (LipE = pIC50 – logP): MDA-MB-231. An outline of the steps:
as §1

The test system of data set [5] is MCF7 (breast cancer) cells. Put plainly: MTT antiproliferative assay, MCF7. The format is cell-based, human. As to conditions: for IC50: Homo sapiens, MCF7, 72 h, MCF-7, MTT, 72 h; for Lipophilic efficiency (LipE = pIC50 – logP): MCF-7. The procedure, abridged:
as §1

Data set [6] has as its system HeLa (cervical cancers) cells. Kind of data set: MTT antiproliferative assay, HeLa. The class given is cell-based, human. To be noted: for IC50: Homo sapiens, 72 h. The procedure, abridged: as §1

With `C=C(C)[C@@H]1CC[C@@H](C)C[C@H]1OCc1ccccc1` [Compound 2a, O-benzyl isopulegol], in data set [1], the kinetic solubility at 2 h was determined as 1.1 ± 0.01 µM (≈ 0.269 µg/mL).
As for `C=C(C)[C@@H]1CC[C@@H](C)C[C@H]1OCc1ccc(F)cc1` [Compound 2b], in data set [1], the solubility (kinetic) at 2 h amounted to 90 ± 4.8 µM (≈ 23.6 µg/mL). Also, the Papp at 4 h, 500 μM in data set [2] was determined as 50.7 ± 4.7 ×10⁻⁶ cm/s.
`C=C(C)[C@@H]1CC[C@@H](C)C[C@H]1OCc1ccc(OC)cc1` [Compound 2c] came in with a kinetic solubility at 2 h in data set [1] of 247 ± 2.8 µM (≈ 67.8 µg/mL). Moreover, the Papp at 4 h, 500 μM in data set [2] was 26.1 ± 5.4 ×10⁻⁶ cm/s.
On to `C[C@@H]1CC[C@@H]([C@](C)(O)CNCc2ccccc2)[C@H](OCc2ccccc2)C1` [Compound 6a], for which the “Lipophilic efficiency (LipE = pIC50 – logP)” value turned out to be 0.12 in data set [3], 0.01 in data set [4], 0.18 in data set [5] and 0.09 in data set [6]. Besides, the IC50 is 2.6 µM in data set [3], 3.4 µM in data set [4], 2.3 µM in data set [5] and 2.8 µM in data set [6]. In addition, the solubility (kinetic) at 2 h in data set [1] is 3.3 ± 0.01 µM (≈ 1.21 µg/mL).
In turn, `C[C@@H]1CC[C@@H]([C@](C)(O)CNCc2ccc(F)cc2)[C@H](OCc2ccccc2)C1` [Compound 7a] yielded a solubility (kinetic) at 2 h in data set [1] of 2.5 ± 0.1 µM (≈ 0.964 µg/mL). Also, the IC50 was determined as 20.3 µM in data set [5] and 24.3 µM in data set [6].
Consider `C[C@@H]1CC[C@@H]([C@](C)(O)CNCc2cccc(F)c2)[C@H](OCc2ccccc2)C1` [Compound 8a], for which the “Lipophilic efficiency (LipE = pIC50 – logP)” value in data set [3] is −0.25; in data set [4] it was −0.28; in data set [5] it was 0.17; in data set [6], 0.00. The IC50 in data set [3] was 9.3 µM; in data set [4], 9.9 µM; in data set [5] it was 3.5 µM; in data set [6], 5.2 µM. Moreover, the kinetic solubility at 2 h in data set [1] came out at 31.8 ± 1 µM (≈ 12.3 µg/mL). In addition, the Papp at 4 h, 500 μM in data set [2] was 9.8 ± 1.2 ×10⁻⁶ cm/s.
`C[C@@H]1CC[C@@H]([C@](C)(O)CNCc2ccccc2F)[C@H](OCc2ccccc2)C1` [Compound 9a] displayed a kinetic solubility at 2 h in data set [1] of 1.4 ± 0.02 µM (≈ 0.54 µg/mL). Also, in data set [5], the concentration for half-maximal inhibition (IC50) worked out at 8.6 µM and the “Lipophilic efficiency (LipE = pIC50 – logP)” value is listed as −0.21. In addition, in data set [6], the “Lipophilic efficiency (LipE = pIC50 – logP)” value is given as −0.09 and the IC50 worked out at 6.5 µM.
Take `COc1ccc(CNC[C@@](C)(O)[C@@H]2CC[C@@H](C)C[C@H]2OCc2ccccc2)cc1` [Compound 10a]: the “Lipophilic efficiency (LipE = pIC50 – logP)” value in data set [3] is listed as −0.25; in data set [4], −0.15; in data set [5], 0.32; in data set [6], −0.03. Also, the half-inhibitory concentration (IC50) stood at 7.3 µM in data set [3], 5.7 µM in data set [4], 1.9 µM in data set [5] and 4.3 µM in data set [6]. The compound also gave a kinetic solubility at 2 h in data set [1] of 25.7 ± 1 µM (≈ 10.2 µg/mL). The same compound displayed a Papp at 4 h, 500 μM in data set [2] of 20.6 ± 1.4 ×10⁻⁶ cm/s.
Turning to `COc1cccc(CNC[C@@](C)(O)[C@@H]2CC[C@@H](C)C[C@H]2OCc2ccccc2)c1` [Compound 11a], the IC50 in data set [3] is 12.5 µM; in data set [4], 11.7 µM; in data set [5], 2 µM; in data set [6] it was 6.3 µM. In data set [1], the kinetic solubility at 2 h amounted to 82 ± 2.2 µM (≈ 32.6 µg/mL). Further, the “Lipophilic efficiency (LipE = pIC50 – logP)” value in data set [5] was 0.32; in data set [6], −0.19. Further, in data set [2], the Papp at 4 h, 500 μM is 1.8 ± 0.5 ×10⁻⁶ cm/s.
Take `C[C@@H]1CC[C@@H]([C@](C)(O)CNCc2cccc3ccccc23)[C@H](OCc2ccccc2)C1` [Compound 13a]: the IC50 in data set [3] was determined as 13.7 µM; in data set [4], 25 µM; in data set [5] it was 4.3 µM; in data set [6], 5.4 µM. The kinetic solubility at 2 h in data set [1] was 2.1 ± 0.1 µM (≈ 0.877 µg/mL). For the same compound, the “Lipophilic efficiency (LipE = pIC50 – logP)” value in data set [5] is recorded as −0.94; in data set [6], −1.04.
On to `C[C@@H]1CC[C@@H]([C@](C)(O)Cn2ccnc2)[C@H](OCc2ccccc2)C1` [Compound 14a], for which, in data set [1], the solubility (kinetic) at 2 h came out at 4.1 ± 0.7 µM (≈ 1.35 µg/mL). The same compound had an IC50 in data set [6] of 24.5 µM.
Compound `C=C(COCc1ccccc1)[C@@H]1CC[C@@H](C)C[C@H]1OCc1ccccc1` [Compound 30a] came in with a solubility (kinetic) at 2 h in data set [1] of 40.8 ± 5 µM (≈ 14.3 µg/mL).
Still for that read-out and setting: as for `C=C(COCc1ccc(F)cc1)[C@@H]1CC[C@@H](C)C[C@H]1OCc1ccc(F)cc1` [Compound 30b], the figure is 17.6 ± 0.6 µM (≈ 6.8 µg/mL).
`C=C(COCc1ccc(OC)cc1)[C@@H]1CC[C@@H](C)C[C@H]1OCc1ccc(OC)cc1` [Compound 30c]: the kinetic solubility at 2 h in data set [1] stood at 31.5 ± 1.3 µM (≈ 12.9 µg/mL). This compound returned an IC50 in data set [6] of 24.7 µM.
As to `C[C@@H]1CC[C@@H]([C@](O)(CNCc2ccccc2)COCc2ccccc2)[C@H](OCc2ccccc2)C1` [Compound 34a], the “Lipophilic efficiency (LipE = pIC50 – logP)” value in data set [3] was −1.36; in data set [4], −1.35; in data set [5], −1.05; in data set [6], −1.16. In addition, the IC50 was found to be 4.1 µM in data set [3], 4 µM in data set [4], 2 µM in data set [5] and 2.6 µM in data set [6]. This compound displayed a kinetic solubility at 2 h in data set [1] of 2.8 ± 0.2 µM (≈ 1.33 µg/mL).
With `C[C@@H]1CC[C@@H]([C@@](O)(CNCc2ccccc2)COCc2ccccc2)[C@H](OCc2ccccc2)C1` [Compound 34b], the “Lipophilic efficiency (LipE = pIC50 – logP)” value is on record as −1.26 in data set [3], −1.28 in data set [4], −1.32 in data set [5] and −1.11 in data set [6]. For the same compound, the IC50 in data set [3] was 3.3 µM; in data set [4], 3.4 µM; in data set [5] it was 3.7 µM; in data set [6], 2.3 µM. Also, the kinetic solubility at 2 h in data set [1] came out at 8 ± 1 µM (≈ 3.79 µg/mL).
For the compound `C[C@@H]1CC[C@@H]([C@](O)(CNCc2cccc3ccccc23)COCc2ccccc2)[C@H](OCc2ccccc2)C1` [Compound 41a], the “Lipophilic efficiency (LipE = pIC50 – logP)” value in data set [3] is −2.57; in data set [4], −2.42; in data set [5] it was −2.64; in data set [6] it was −2.28. Further, the IC50 was 5 µM in data set [3], 3.6 µM in data set [4], 5.9 µM in data set [5] and 2.6 µM in data set [6]. In data set [1], this compound returned a solubility (kinetic) at 2 h of 1 ± 0.03 µM (≈ 0.524 µg/mL).
For `C[C@@H]1CC[C@@H]([C@@](O)(CNCc2cccc3ccccc23)COCc2ccccc2)[C@H](OCc2ccccc2)C1` [Compound 41b], the “Lipophilic efficiency (LipE = pIC50 – logP)” value in data set [3] is −2.48; in data set [4], −2.28; in data set [5], −2.62; in data set [6], −2.27. Further, the IC50 is 4.1 µM in data set [3], 2.6 µM in data set [4], 5.7 µM in data set [5] and 2.5 µM in data set [6]. This compound also yielded a kinetic solubility at 2 h in data set [1] of 0.5 ± 0.01 µM (≈ 0.262 µg/mL).
The compound `C[C@@H]1CC[C@@H]([C@@](O)(COCc2ccccc2)Cn2ccnc2)[C@H](OCc2ccccc2)C1` [Compound 42a] displayed a kinetic solubility at 2 h in data set [1] of 7.7 ± 0.7 µM (≈ 3.35 µg/mL).
The compound `C[C@@H]1CC[C@@H]([C@](O)(COCc2ccccc2)Cn2ccnc2)[C@H](OCc2ccccc2)C1` [Compound 42b] gave a solubility (kinetic) at 2 h in data set [1] of 5.2 ± 0.3 µM (≈ 2.26 µg/mL).
